Screening results (PubChem BioAssay)
In the library only some 6.4% were active in any assay of this set; here they are far more common.
Jurkat tox 60K: cytotoxicity toward Jurkat T cells, primary screen, cytotoxicity control, cell-based, Jurkat E6.1, 60K MLSMR library; Jurkat E6.1 viability, ATP luminescence, 48 h; inhibition, % at 4 µM; 56,000 compounds, 1.2% hits;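 active means inhibition above the mean inhibition of all tested compounds plus 3 SD, cut at about 28% in these data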
H69AR inhibit: proliferation blockers of H69AR lung cancer cells, primary screen, cell-based, human, 86K library; H69AR lung tumor viability, ATP luminescence, 72 h; stronger effect = lower value; viability, % at 10 µM; 85,000 compounds, 6% hits; AID 598, 2007;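 active means viability at or below 40%; inactive means viability above 40%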;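 further: multidrug resistant small cell line overexpressing MRP-1 efflux transporter; 100% = mean luminescence of untreated control wells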
Lung fibro prol: antiproliferative effect on LL 47 fibroblasts – human, LL 47 cells, CellTiter-Glo luminescence, primary screen; 85,000 compounds, 1.1% hits; LL 47 human lung fibroblast viability, ATP luminescence; stronger effect = lower value; viability, % at 10 µM; AID 719, 2007;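 active means viability at or below 50% in the single dose screen; inactive means viability above 50%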;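 further: compound exposure lasted 72 h before the ATP readout; 100% = median luminescence of untreated cell-only wells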
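Material: human LL 47 lung fibroblast cells; quantity: 1,150 cells/well; medium: IMEM plus 15% FBS; doses: 0.1% DMSO in all compound wells; timing: overnight attachment after seeding, then 72 h compound exposure at 37 °C; detection: CellTiter-Glo luminescence; measure: % viability of median cell-only signal; controls: cell-only wells, no compound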
Ecoli tolC: growth inhibitors of E. coli tolC mutant, primary screen, strain BW25113 ΔtolC::kan, 384-well | growth inhibition, % at 10 µM (by protocol) | OD615 | 65,000 compounds, 2.2% hits;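 active means growth inhibition at or above a cutoff equal to the mean over every tested compound plus 3 SD, cut at about 60% in these data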;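 further: growth measured after 20 h incubation at 37 °C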
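System: E. coli ΔtolC::kan strain BW25113; Buffer or medium: LB broth supplemented with 50 µg/mL kanamycin; Compound: 10 µM final, single dose; Incubation: bacterial growth with compound for 20 h at 37 °C; Signal: A615 absorbance measurement; Evaluation: growth inhibition in percent.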
HUVEC inhibit: inhibitors of HUVEC proliferation, primary screen, cell-based, 384-well; CellTiter-Glo luminescence, 72 h; stronger effect = lower value; viability, % at 10 µM (by protocol); 86,000 compounds, 1.1% hits; AID 648, 2007;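 active means viability at or below 30%; inactive means viability above 30%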;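 further: 100% = median luminescence of DMSO-only cell control wells on each plate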
E coli WT exp: growth inhibitors of wild-type E. coli, primary screen, strain BW25113, expanded library, OD600 | 98,000 compounds, 0.15% hits | growth inhibition, % at 100 µM | AID 710, 2007 | OD600 absorbance;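 active means growth inhibition above about 50% at one test dose, limit read from the data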;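 further: growth measured after 20 h incubation at 37 °C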
Numbers without * were called inactive; nt = not tested or not shown.

SMILES	Jurkat tox 60K	H69AR inhibit	Lung fibro prol	Ecoli tolC	HUVEC inhibit	E coli WT exp
COc1ccccc1C1(O)CC2CCC(C1)N2S(=O)(=O)c1ccc(C(C)=O)cc1 (configuration not stated)	-4	72	101	-8	89	-2
Cc1cc(NCCCN)nc(-c2ccccc2O)n1	6	21*	100	-5	98	12
Nc1cccc2nc3ccccc3cc12	nt	9.2*	19*	nt	4.2*	57*
C=CCNc1ncnc2c1ncn2C1OC(CO)C(O)C1O (configuration not stated)	-2	31*	40*	-25	41	3
Cc1cc(C)c2cc(CN(CCO)C(c3nnnn3Cc3ccc(F)cc3)C(C)C)c(=O)[nH]c2c1 (configuration not stated)	-1	61	93	70*	76	-6
Cc1ccc(-c2nc(S(=O)(=O)c3ccc(F)cc3)c(SCC(=O)NCC3CCCO3)o2)cc1 (configuration not stated)	nt	86	94	1	106	-8
Cn1c(=O)c2cn(Cc3ccc(Cl)cc3)cc2n(C)c1=O	1	89	93	-4	85	0
O=C(Nc1c(Cl)cc(Cl)cc1C(=O)NCCN1CCOCC1)c1ccc(Cl)cc1Cl	nt	64	99	nt	87	nt
Cc1ccc(N2C(=O)c3oc4ccccc4c(=O)c3C2c2cccc(O)c2)nc1 (configuration not stated)	-6	114	95	31	86	nt
COc1ccc(OC)c(NC(=O)CSc2nc(C)cs2)c1	-9	nt	nt	6	nt	4
N=c1c(S(=O)(=O)c2ccccc2)cc2c(=O)n3ccccc3nc2n1Cc1ccco1	10	11*	76	8	87	1
Cc1cccc2cc(C(c3nnnn3CC3CCCO3)N3CCc4ccccc4C3)c(=O)[nH]c12 (configuration not stated)	2	74	84	69*	97	2
O=C(CCC1N=C2c3ccccc3N=C(SCc3ccc(F)cc3)N2C1=O)NCc1ccco1 (configuration not stated)	6	66	104	18	88	0
Cc1[nH]n(-c2ccc([N+](=O)[O-])cc2)c(=O)c1C=NCCN1CCN(C(=O)c2ccccc2)CC1	nt	47	56	nt	54	6
Cc1c(Cc2ccc3c(c2)OCO3)sc(NC(=O)C(C)(C)C)c1C#N	nt	38*	84	nt	85	2
CCCCC(CC)CNC(=O)c1[nH]c(C)c(C(C)=O)c1C (configuration not stated)	15	75	99	62*	97	5
CCOC(=O)C[n+]1c(C)ccc2c1CCC2	nt	99	95	nt	96	nt
Cc1cc(N2CCN(c3nc4ccccc4s3)CC2)n2ncnc2n1	83*	62	94	-9	70	0
COc1ccc(CCn2c(-c3ccco3)nc3nc4ccccc4nc32)cc1	10	58	95	19	96	-2
O=S(=O)(c1ccccc1)N1CCN(Cc2ccccc2C(F)(F)F)CC1	1	104	97	64*	90	-4
CC(=O)Nc1ccc(S(=O)(=O)N2CCC(c3nc4ccc(C)cc4[nH]3)CC2)cc1	nt	66	98	-6	80	-5
CCCCN(C)S(=O)(=O)c1ccc(C(=O)Nc2nnc(-c3cccs3)o2)cc1	28*	35*	66	100*	5.1*	1
CCC(CC)C(=O)Nc1cc(C)c2c(=O)oc3ccccc3c2n1	-4	52	98	9	79	-3
Cc1cc(C)n(-c2nc(Nc3ccccc3C(F)(F)F)nc(-n3nc(C)cc3C)n2)n1	nt	8.1*	27*	nt	15*	nt
CN(C)CCCNS(=O)(=O)c1ccc(Oc2ncc(C(F)(F)F)cc2Cl)cc1	nt	nt	nt	nt	nt	-5
SMILES	Jurkat tox 60K	H69AR inhibit	Lung fibro prol	Ecoli tolC	HUVEC inhibit	E coli WT exp
Cc1ccc(C)c(OCC(=O)Nc2ccc3c(c2)OCO3)c1C	26	21*	95	22	88	-4
COc1ccc(-c2nc(N)ncc2-c2csc(C)n2)c(O)c1	1	94	95	-18	106	-2
CCOC(=O)N1CC=C2C(C#N)=C(N)C(C#N)(C#N)[C@H](c3cccs3)C2C1 (some centres not stated)	nt	37*	92	nt	83	nt
O=c1cc(CSc2nnc(COc3ccccc3Cl)o2)nc2sccn12	6	101	94	21	90	4
Clc1ccc(C2CC(c3cccs3)n3ncnc3N2)c(Cl)c1 (configuration not stated)	2	79	88	23	96	nt
CCCCOC(=O)CSc1nnc(-c2ccc(Cl)cc2Cl)o1	-1	91	106	73*	86	11
Cc1onc(-c2ccccc2Cl)c1C(=O)N1CCN(c2cccc(Cl)c2)CC1	61*	28*	54	9	52	4
C=CCn1c(SCC(=O)Nc2ccc3c(c2)OCO3)nnc1-c1cc(Br)ccc1O	3	83	103	74*	79	-3
CCOC(=O)N1CCN(c2c(NCc3cccs3)c(=O)c2=O)CC1	37*	31*	85	-8	70	3
COC(=O)c1sccc1NC(=S)N1CC(C)CC(C)C1 (configuration not stated)	nt	93	97	nt	98	2
O=C(CSc1nnc(-c2ccco2)n1Cc1ccco1)N1CCOCC1	-6	89	95	-4	94	2
CCOc1ccc(CC(=O)Nc2c(C(=O)Nc3ccccc3)oc3ccccc23)cc1OCC	nt	35*	72	nt	82	-7
CCOC(=O)Cc1csc(NC(=O)NC2(C(F)(F)F)Oc3ccccc3O2)n1	nt	17*	62	nt	68	1
CCCC(=O)Nc1ccc2c(c1)nc(CN1CCCC1)n2C	nt	98	100	nt	98	5
O=C(Nc1cccc2cccnc12)c1ccc(Br)o1	-3	37*	90	93*	71	7
CCOC(=O)Cc1csc(NC(=O)c2ccc(S(=O)(=O)N3CCCCC3)cc2)n1	15	nt	nt	62*	nt	-1
O=c1[nH]c(CN2CCc3ccccc3C2)nc2ccccc12	0	86	83	6	81	2
O=C(CNC(=O)c1cccs1)NCCN1CCN(c2ccccc2F)CC1	3	90	87	-17	86	2
COC(=O)c1ccc2c(c1)N(Cc1nc(-c3ccc(Cl)cc3)oc1C)C(=O)C1CCCN21 (configuration not stated)	3	15*	96	-2	87	nt
O=C(/C=C/c1ccccc1Cl)c1cccnc1	nt	1.2*	76	nt	21*	5
COc1cc(-c2nc(-c3ccc(NC(=O)c4ccc(Br)o4)cc3)no2)cc(OC)c1OC	nt	4.5*	92	nt	32	-16
CC1N(O)C(C)(C)C(c2ccccc2)=[N+]1[O-] (configuration not stated)	nt	116	99	nt	97	nt
Cc1cc(C)c(NC(=O)CSc2nc3ccc(NC(=O)CSc4nnnn4Cc4ccccc4)cc3s2)c(C)c1	nt	14*	83	nt	84	nt
O=C(c1ccccc1F)N1CCN(Cc2cccc(Cl)c2)CC1	12	102	99	12	107	0
COc1ccc(NS(=O)(=O)c2cc(C)ccc2NC(=O)c2cc(C)oc2C)cc1	90*	29*	55	87*	39	1
